Laboratory results from ChEMBL document CHEMBL4145598, “Discovery and Development of 8-Substituted Cycloberberine Derivatives as Novel Antibacterial Agents against MRSA” (ACS Med Chem Lett, 2018).

Tests used:
Type in all cases: functional
Staphylococcus hominis = assay: Antimicrobial activity against Staphylococcus hominis ATCC 35982 after 18 hrs by agar dilution assay; settings: ATCC 35982, 18 h
Staphylococcus aureus [1] = assay: Antimicrobial activity against methicillin-resistant Staphylococcus aureus isolate 12-3 after 18 hrs by agar dilution assay; settings: isolate 12-3, 18 h
In short: (§1)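 Drug-resistant S. aureus (MRSA/VISA) panel. It includes ATCC reference strains and clinical isolates from patients in Chinese hospitals. MIC was determined by standard methods and reported in μg/mL, with levofloxacin as the reference drug.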

Staphylococcus aureus [2] = assay: Antimicrobial activity against methicillin-resistant Staphylococcus aureus isolate 12-13 after 18 hrs by agar dilution assay; settings: isolate 12-13, 18 h; in short: as §1
Staphylococcus aureus [3] = assay: Antimicrobial activity against methicillin-resistant Staphylococcus aureus isolate 12-8 after 18 hrs by agar dilution assay; settings: isolate 12-8, 18 h; in short: as §1
Staphylococcus aureus [4] = assay: Antimicrobial activity against methicillin-resistant Staphylococcus aureus isolate 13-23 after 18 hrs by agar dilution assay; settings: isolate 13-23, 18 h; in short: as §1
Staphylococcus aureus [5] = assay: Antimicrobial activity against methicillin-resistant Staphylococcus aureus ATCC 33591 after 18 hrs by agar dilution assay; settings: ATCC 33591, 18 h; in short: as §1
Staphylococcus aureus [6] = assay: Antimicrobial activity against methicillin-sensitive Staphylococcus aureus isolate 13-17 after 18 hrs by agar dilution assay; settings: isolate 13-17, 18 h
Staphylococcus aureus [7] = assay: Antimicrobial activity against methicillin-sensitive Staphylococcus aureus ATCC 29213 after 18 hrs by agar dilution assay; settings: ATCC 29213, 18 h
[8] = system: Staphylococcus epidermidis; assay: Antimicrobial activity against methicillin-sensitive Staphylococcus epidermidis isolate 13-1 after 18 hrs by agar dilution assay; settings: isolate 13-1, 18 h
[9] = system: Staphylococcus epidermidis; assay: Antimicrobial activity against methicillin-sensitive Staphylococcus epidermidis ATCC 12228 after 18 hrs by agar dilution assay; settings: ATCC 12228, 18 h
Staphylococcus aureus [10] = assay: Antimicrobial activity against methicillin-sensitive Staphylococcus aureus isolate 13-20 after 18 hrs by agar dilution assay; settings: isolate 13-20, 18 h
Staphylococcus aureus [11] = assay: Antimicrobial activity against methicillin-resistant Staphylococcus aureus ATCC-BAA-1708 after 18 hrs by agar dilution assay; settings: ATCC-BAA-1708, 18 h; in short: as §1
Staphylococcus aureus [12] = assay: Antimicrobial activity against methicillin-sensitive Staphylococcus aureus isolate 15 after 18 hrs by agar dilution assay; settings: isolate 15, 18 h
Staphylococcus aureus [13] = assay: Antimicrobial activity against vancomycin-intermediate Staphylococcus aureus ATCC 700698 after 18 hrs by agar dilution assay; settings: ATCC 700698, 18 h
In short: (§2)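 MICs in μg/mL against drug-resistant S. aureus (MRSA/VISA) by standard methods, with levofloxacin as the reference drug. ATCC strains were used.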

Staphylococcus aureus [14] = assay: Antimicrobial activity against methicillin-resistant Staphylococcus aureus isolate 12-16 after 18 hrs by agar dilution assay; settings: isolate 12-16, 18 h; in short: as §1
Staphylococcus aureus [15] = assay: Antimicrobial activity against methicillin-sensitive Staphylococcus aureus isolate 13-21 after 18 hrs by agar dilution assay; settings: isolate 13-21, 18 h
Staphylococcus aureus [16] = assay: Antimicrobial activity against methicillin-sensitive Staphylococcus aureus isolate 13-19 after 18 hrs by agar dilution assay; settings: isolate 13-19, 18 h
[17] = system: Staphylococcus saprophyticus; assay: Antimicrobial activity against Staphylococcus saprophyticus ATCC 15305 after 18 hrs by agar dilution assay; settings: ATCC 15305, 18 h
Staphylococcus aureus [18] = assay: Antimicrobial activity against vancomycin-intermediate Staphylococcus aureus ATCC 700699 after 18 hrs by agar dilution assay; settings: ATCC 700699, 18 h; in short: as §2
Staphylococcus aureus [19] = assay: Antimicrobial activity against methicillin-resistant Staphylococcus aureus isolate 13-18 after 18 hrs by agar dilution assay; settings: isolate 13-18, 18 h; in short: as §1

SMILES	MIC (Staphylococcus hominis)	MIC (Staphylococcus aureus [1])	MIC (Staphylococcus aureus [2])	MIC (Staphylococcus aureus [3])	MIC (Staphylococcus aureus [4])	MIC (Staphylococcus aureus [5])	MIC (Staphylococcus aureus [6])	MIC (Staphylococcus aureus [7])	MIC [8]	MIC [9]	MIC (Staphylococcus aureus [10])	MIC (Staphylococcus aureus [11])	MIC (Staphylococcus aureus [12])	MIC (Staphylococcus aureus [13])	MIC (Staphylococcus aureus [14])	MIC (Staphylococcus aureus [15])	MIC (Staphylococcus aureus [16])	MIC [17]	MIC (Staphylococcus aureus [18])	MIC (Staphylococcus aureus [19])
COc1ccc2c(c[n+]3c4c2ccc2c5c(cc(c24)CC3)OCO5)c1OCC(=O)C(C)(C)C.[Br-]	16 µg/mL	32 µg/mL	32 µg/mL	64 µg/mL	32 µg/mL	32 µg/mL	32 µg/mL	32 µg/mL	32 µg/mL	32 µg/mL	32 µg/mL	32 µg/mL	64 µg/mL	> 64 µg/mL	32 µg/mL	32 µg/mL	32 µg/mL	32 µg/mL	> 64 µg/mL	32 µg/mL
COc1ccc2c(c[n+]3c4c2ccc2c5c(cc(c24)CC3)OCO5)c1NCc1ccco1.[Cl-]	32 µg/mL	32 µg/mL	32 µg/mL	64 µg/mL	64 µg/mL	64 µg/mL	32 µg/mL	32 µg/mL	64 µg/mL	32 µg/mL	32 µg/mL	> 64 µg/mL	32 µg/mL	> 64 µg/mL	64 µg/mL	32 µg/mL	16 µg/mL	32 µg/mL	> 64 µg/mL	64 µg/mL
COc1ccc2c(c[n+]3c4c2ccc2c5c(cc(c24)CC3)OCO5)c1NC(=O)C12CC3CC(CC(C3)C1)C2.[Cl-]	> 64 µg/mL	> 64 µg/mL	> 64 µg/mL	> 64 µg/mL	> 64 µg/mL	> 64 µg/mL	> 64 µg/mL	> 64 µg/mL	> 64 µg/mL	> 64 µg/mL	> 64 µg/mL	> 64 µg/mL	> 64 µg/mL	> 64 µg/mL	> 64 µg/mL	> 64 µg/mL	> 64 µg/mL	> 64 µg/mL	> 64 µg/mL	> 64 µg/mL
COc1ccc2c(c[n+]3c4c2ccc2c5c(cc(c24)CC3)OCO5)c1NC(=O)CC1CCCC1.[Cl-]	8 µg/mL	8 µg/mL	16 µg/mL	8 µg/mL	8 µg/mL	8 µg/mL	8 µg/mL	8 µg/mL	8 µg/mL	8 µg/mL	8 µg/mL	4 µg/mL	8 µg/mL	64 µg/mL	8 µg/mL	8 µg/mL	8 µg/mL	32 µg/mL	4 µg/mL	8 µg/mL
COc1ccc2c(c[n+]3c4c2ccc2c5c(cc(c24)CC3)OCO5)c1NCc1ccccc1.[Cl-]	8 µg/mL	64 µg/mL	64 µg/mL	64 µg/mL	64 µg/mL	64 µg/mL	64 µg/mL	64 µg/mL	64 µg/mL	8 µg/mL	64 µg/mL	64 µg/mL	64 µg/mL	32 µg/mL	64 µg/mL	64 µg/mL	64 µg/mL	8 µg/mL	> 64 µg/mL	64 µg/mL
COc1ccc2c(c[n+]3c4c2ccc2c5c(cc(c24)CC3)OCO5)c1OCC(=O)c1cccc(OC(F)(F)F)c1.[Br-]	32 µg/mL	16 µg/mL	32 µg/mL	8 µg/mL	16 µg/mL	16 µg/mL	16 µg/mL	32 µg/mL	32 µg/mL	16 µg/mL	16 µg/mL	64 µg/mL	16 µg/mL	> 64 µg/mL	16 µg/mL	16 µg/mL	16 µg/mL	16 µg/mL	> 64 µg/mL	16 µg/mL
C[C@H]1COc2c(N3CCN(C)CC3)c(F)cc3c(=O)c(C(=O)O)cn1c23.C[C@H]1COc2c(N3CCN(C)CC3)c(F)cc3c(=O)c(C(=O)O)cn1c23.O [LEVOFLOXACIN]	0.125 µg/mL	32 µg/mL	32 µg/mL	32 µg/mL	32 µg/mL	0.125 µg/mL	0.125 µg/mL	0.06 µg/mL	0.125 µg/mL	0.06 µg/mL	0.125 µg/mL	16 µg/mL	0.125 µg/mL	32 µg/mL	32 µg/mL	0.25 µg/mL	0.5 µg/mL	0.5 µg/mL	2 µg/mL	32 µg/mL
COc1ccc2c(c[n+]3c4c2ccc2c5c(cc(c24)CC3)OCO5)c1O.[Cl-]	0.5 µg/mL	0.25 µg/mL	1 µg/mL	0.5 µg/mL	0.25 µg/mL	0.25 µg/mL	0.25 µg/mL	0.25 µg/mL	0.5 µg/mL	0.5 µg/mL	0.25 µg/mL	0.5 µg/mL	4 µg/mL	0.5 µg/mL	0.5 µg/mL	0.5 µg/mL	0.5 µg/mL	> 64 µg/mL	0.25 µg/mL	0.25 µg/mL
CCC(=O)COc1c(OC)ccc2c1c[n+]1c3c2ccc2c4c(cc(c23)CC1)OCO4.[Br-]	> 64 µg/mL	> 64 µg/mL	> 64 µg/mL	> 64 µg/mL	> 64 µg/mL	> 64 µg/mL	> 64 µg/mL	> 64 µg/mL	> 64 µg/mL	> 64 µg/mL	> 64 µg/mL	> 64 µg/mL	> 64 µg/mL	> 64 µg/mL	> 64 µg/mL	> 64 µg/mL	> 64 µg/mL	> 64 µg/mL	> 64 µg/mL	> 64 µg/mL
COc1ccc2c(c[n+]3c4c2ccc2c5c(cc(c24)CC3)OCO5)c1OCC(=O)c1ccccc1OC(F)(F)F.[Br-]	4 µg/mL	16 µg/mL	4 µg/mL	8 µg/mL	8 µg/mL	8 µg/mL	8 µg/mL	8 µg/mL	16 µg/mL	4 µg/mL	8 µg/mL	32 µg/mL	16 µg/mL	> 64 µg/mL	4 µg/mL	8 µg/mL	8 µg/mL	4 µg/mL	> 64 µg/mL	8 µg/mL
COc1ccc(C(=O)COc2c(OC)ccc3c2c[n+]2c4c3ccc3c5c(cc(c34)CC2)OCO5)cc1C(F)(F)F.[Br-]	4 µg/mL	4 µg/mL	4 µg/mL	8 µg/mL	4 µg/mL	4 µg/mL	4 µg/mL	4 µg/mL	8 µg/mL	4 µg/mL	4 µg/mL	16 µg/mL	4 µg/mL	> 64 µg/mL	8 µg/mL	8 µg/mL	4 µg/mL	4 µg/mL	> 64 µg/mL	8 µg/mL
COc1ccc2c(c[n+]3c4c2ccc2c5c(cc(c24)CC3)OCO5)c1NC(=O)c1c(C)noc1C.[Cl-]	> 64 µg/mL	> 64 µg/mL	> 64 µg/mL	> 64 µg/mL	> 64 µg/mL	> 64 µg/mL	> 64 µg/mL	> 64 µg/mL	> 64 µg/mL	> 64 µg/mL	> 64 µg/mL	> 64 µg/mL	> 64 µg/mL	> 64 µg/mL	> 64 µg/mL	> 64 µg/mL	> 64 µg/mL	> 64 µg/mL	> 64 µg/mL	> 64 µg/mL
COc1ccc2c(c[n+]3c4c2ccc2c5c(cc(c24)CC3)OCO5)c1OCC(=O)c1ccccc1.[Br-]	32 µg/mL	16 µg/mL	32 µg/mL	16 µg/mL	16 µg/mL	16 µg/mL	16 µg/mL	16 µg/mL	64 µg/mL	8 µg/mL	32 µg/mL	32 µg/mL	32 µg/mL	> 64 µg/mL	32 µg/mL	16 µg/mL	16 µg/mL	16 µg/mL	> 64 µg/mL	32 µg/mL
COc1ccc(CNc2c(OC)ccc3c2c[n+]2c4c3ccc3c5c(cc(c34)CC2)OCO5)cc1.[Cl-]	8 µg/mL								64 µg/mL	8 µg/mL				16 µg/mL				16 µg/mL	> 64 µg/mL	
